Screening results deposited in PubChem by Johns Hopkins Ion Channel Center.
KCNQ1 inh – inhibitors of human KCNQ1 channel, primary screen, cell-based, thallium flux, high-throughput | Potassium voltage-gated channel subfamily KQT member 1 (Homo sapiens), P51787 | B-score at 10 µM | 310,000 compounds, 1.3% hits | AID 2642, 2010 | CHO-K1 KCNQ1, FluxOR thallium flux fluorescence; active compounds read high;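 active = compounds whose thallium flux B-score, printed positive for inhibition, exceeds three library SD while starting fluorescence stays within three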;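 also: channel opened by potassium depolarization with thallium stimulus after 20 min compound exposure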
KCNQ1 act – potentiators or activators of KCNQ1 channel, primary screen, cell-based, thallium flux, high-throughput; Potassium voltage-gated channel subfamily KQT member 1 (Homo sapiens), P51787; CHO-K1 KCNQ1, thallium flux FluxOR fluorescence; active compounds read high; B-score at 10 µM; 310,000 compounds, 0.35% hits;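 active = fluorescence ratio B-score, a plate-corrected score, at least three library SD, with initial intensity B-score within 5 SD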
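Material: CHO-K1 cells stably expressing KCNQ1. Medium: assay buffer for compound exposure, DMSO matched across wells. Reagent: K+/Tl+ depolarizing stimulus. Compound dosing: single-concentration screen. Times: 37 °C overnight plating, 90-min dark dye load, 20-min compound pretreatment. Technique: FluxOR Tl+ flux fluorescence.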
hERG rescue – hERG rescue from dofetilide block, primary screen, cell-based, CHO-hERG, FluxOR thallium flux, dofetilide IC70; activation (rescue from dofetilide block), less the hit threshold, % at 10 µM; dofetilide IC70 present; Voltage-gated inwardly rectifying potassium channel KCNH2 (Homo sapiens), Q12809; 310,000 compounds, 0.51% hits; AID 1511, 2009;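 active = activation above the mean of controls blocked by dofetilide plus 5 SD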;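 also: thallium influx through hERG after potassium depolarization seen as dye fluorescence rise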
KCNK3 inh – human KCNK3 channel inhibitors, primary screen, CHO cells, FluxOR thallium flux, B-score | Potassium channel subfamily K member 3 (Homo sapiens), O14649 | FluxOR fluorescence; active compounds read low | B-score at 10 µM | 340,000 compounds, 0.84% hits | AID 602410, 2012;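 active = B-score under library mean minus 4 SD, starting fluorescence ratio at most library mean plus 5 SD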;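 also: more negative B-score means stronger inhibition of thallium flux through KCNK3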
Target sequence (O14649 whole entry, looked up): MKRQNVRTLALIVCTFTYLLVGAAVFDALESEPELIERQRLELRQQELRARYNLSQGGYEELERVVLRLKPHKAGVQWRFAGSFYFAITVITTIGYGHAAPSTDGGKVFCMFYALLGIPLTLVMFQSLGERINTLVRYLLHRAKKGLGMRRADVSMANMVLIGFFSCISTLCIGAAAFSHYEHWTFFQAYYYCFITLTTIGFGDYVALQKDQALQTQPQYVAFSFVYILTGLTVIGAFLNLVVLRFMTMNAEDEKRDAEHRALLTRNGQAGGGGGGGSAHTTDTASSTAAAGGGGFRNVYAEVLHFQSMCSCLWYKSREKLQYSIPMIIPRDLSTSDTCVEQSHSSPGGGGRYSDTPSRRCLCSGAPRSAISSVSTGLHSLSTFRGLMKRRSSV
KCNK9 inh – KCNK9 potassium channel inhibitors, primary screen, HEK293 cells, thallium flux; B-score at 10 µM; 310,000 compounds, 1.2% hits; FluxOR thallium flux fluorescence; active compounds read low; AID 488922, 2010; Potassium channel subfamily K member 9 (Homo sapiens), Q9NPC2;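 active = ratio B-score over 3 SD below the library mean, with starting fluorescence within 5 SD of its mean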;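 also: negative B-score means less thallium flux so channel inhibition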
KCNK9 inh conf – KCNK9 potassium channel inhibitors, confirmation, HEK293 cells, thallium flux, duplicate | shares compounds with KCNK9 inh | FluxOR thallium flux fluorescence | inhibition, % at 10 µM | 4,900 compounds, 43% hits | AID 492992, 2010;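 active = thallium signal inhibited by more than 5 SD of the compound-free buffer control wells, on both duplicate plates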
Kir21 sel – mouse Kir2.1 channel inhibition, confirmation, selectivity assay for KCNK9 modulator project, cell-based, HEK293, thallium flux. AID 492993, 2010. 4,900 compounds, 4% hits. inhibition, % at 10 µM. Kir2.1 cells, FluxOR thallium flux fluorescence. shares compounds with KCNK9 inh;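 active = thallium signal drop more than 5 SD beyond the mean of the no-compound control wells, seen in both duplicate plates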;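 also: signal is fluorescence rise after thallium addition divided by baseline fluorescence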
HEK293 Tl ctr – thallium flux in non-induced HEK293 cells, confirmation, counter-screen for KCNK9 inhibitor project, cell-based, second counter screen, non-induced KCNK9-HEK293. 4,900 compounds, 40% hits. shares compounds with KCNK9 inh. inhibition, % at 10 µM. FluxOR thallium flux;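 active = thallium signal drop beyond 5 SD of the untreated control mean, on both duplicate plates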
KCNK3 confirm – retest of human KCNK3 channel inhibitors, confirmation, CHO cells, FluxOR thallium flux, triplicate; shares compounds with KCNK3 inh; FluxOR fluorescence; 0% buffer, 100% carvedilol maximal block; ratio percent of control, % at 10 µM; 2,400 compounds, 99% hits;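 active = ratio percent of control, averaged over triplicates, above buffer control mean plus 5 SD, cut at about 64% in these data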;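 also: ratio is the fluorescence rise from min to max over baseline after thallium stimulus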
KCNK3 noninduced – thallium flux inhibition in non-induced cells, primary screen, counter-screen for KCNK3 inhibitor project, cell-based, non-induced KCNK3 line, FluxOR thallium, triplicate | thallium flux ratio (lower = more inhibition) at 10 µM | shares compounds with KCNK3 inh | non-induced KCNK3 parental cells; active compounds read low | 2,400 compounds, 40% hits;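 active = thallium flux ratio, averaged over three wells, more than 5 SD below the buffer control mean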;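 also: host cells are CHO cells without KCNK3 induction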
Large screens that a line does not name were inactive (follow-up assays come after a bar, where shown). Most compounds without a hit are left out; they make up all but 3.1% or so of the library.

O=c1c2ccccc2nc(-c2ccc([N+](=O)[O-])cc2)n1O	none
CCc1nc(SCc2ccc(Cl)cc2)n[nH]1	none
CC1(C)CC(=O)c2c(O)cc(OCc3ccc(Br)cc3)cc2O1	KCNK9 inh -8.4 | KCNK9 inh conf 73% | Kir21 sel inactive | HEK293 Tl ctr 42%
CCN1CC2=C(OC(N)=C(C#N)C2c2cccs2)/C(=C/c2cccs2)C1 (centres undefined)	KCNK9 inh -8.9 | KCNK9 inh conf 35% | Kir21 sel inactive | HEK293 Tl ctr 31%
c1ccc(CSc2nnnn2-c2ccc3c(c2)OCCO3)nc1	none
CCC(C(=O)NC(C)(C)C)N(Cc1ccccc1Cl)C(=O)c1snc(C(N)=O)c1N (centres undefined)	none
Brc1ccc(Oc2ncc(CN3CCN(c4ccccc4)CC3)s2)cc1	none | KCNK9 inh conf inactive | Kir21 sel inactive | HEK293 Tl ctr inactive
Cc1ccc(OCc2n[nH]c(=S)n2Cc2ccccc2)cc1	none
Cc1ccc(N2CCN(S(=O)(=O)c3ccc(Cl)s3)CC2C)cc1 (centres undefined)	none | KCNK9 inh conf inactive | Kir21 sel inactive | HEK293 Tl ctr inactive
CCOC(=O)c1sc(-c2ccccc2)cc1NC(=O)CSc1nnnn1C	KCNK3 inh -12, KCNK9 inh -11 | KCNK9 inh conf 52% | Kir21 sel inactive | HEK293 Tl ctr 34% | KCNK3 confirm 87 | KCNK3 noninduced inactive
Cc1ccc(OCc2cc(C(=O)NC3CCc4ccccc43)no2)cn1 (centres undefined)	none
COC(=O)Cc1c(C)c2ccc(OC3CCCCC3=O)c(C)c2oc1=O (centres undefined)	none
N#Cc1nc(-c2ccco2)oc1N1CCN(c2cccc(Cl)c2)CC1	KCNK3 inh -9.6 | KCNK3 confirm 111 | KCNK3 noninduced inactive
Oc1ccc(Br)cc1/C=N/NC(=S)NCCc1ccccc1	none
c1ccc(CN2c3ccccc3-c3nc4ccccc4n3C2c2ccccn2)cc1 (centres undefined)	KCNK3 inh -10, KCNK9 inh -14 | KCNK9 inh conf 66% | Kir21 sel inactive | HEK293 Tl ctr 40% | KCNK3 confirm 123 | KCNK3 noninduced inactive
CC1=CC(C)C2(COC(=O)Nc3ccccc3)COC(C)C1C2C (centres undefined)	none | KCNK9 inh conf inactive | Kir21 sel inactive | HEK293 Tl ctr inactive
COc1ccc(-c2nnc(SCC(=O)Nc3cc(C)on3)o2)cc1	none
COc1ccccc1NC(=O)CC(c1ccc(F)cc1)c1ccco1 (centres undefined)	KCNK9 inh -10 | KCNK9 inh conf 36% | Kir21 sel inactive | HEK293 Tl ctr 30% | KCNK3 confirm 121 | KCNK3 noninduced 0.15
